Screens (PubChem BioAssay)
CFTR F508del cor – correctors of CFTR F508del function in bronchial epithelial cells; CFBE cells, YFP halide quenching; stimulated with forskolin plus potentiator P3; % fluorescence drop versus neutral controls; activity (quench increase), % at 7.58 µM; hit rate 0.36% among 350,000;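 active means mean added fluorescence quench of at least 8% versus neutral control, with both replicates also reaching 8%; inconclusive means only one of the mean or replicate conditions met; inactive means mean below 8% and not both replicates reaching 8%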;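 further: cells transiently co-express mutant CFTR-F508del with the halide-sensitive YFP; corrector assay measuring rescue of mutant channel to the surface after 24 h compound exposure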
DENV2 CPE rescue – protects cells from dengue virus 2 cytopathic effect; DENV2-infected cells, cytopathic effect rescue, plate reader; CPE inhibition, % at 9.99 µM; hit rate 1.7% among 350,000; in the data active means CPE inhibition above about 20%, passing the limit was not always enough; inconclusive means no clear call, values can overlap the other calls; tested in BHK-21 cells;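 further: 0% = median of neutral control wells and 100% = median of positive control wells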
GSIS activator – primary screen for activators of insulin secretion dependent on glucose, INS-1E cells, GLuc reporter luminescence; INS-1E GLuc reporter insulin secretion, 2-3 h; activation, % at 16.6 µM; hit rate 0.61% among 370,000; AID 743287;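 active means lowest replicate activation of at least 40%, so every replicate reaches that level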;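 further: 0% = median of neutral control wells and 100% = median of IBMX positive control wells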
miR122 inh – blocks miR-122 activity in Huh7 sensor cells; Huh7 miR-122 Renilla luciferase sensor, 48 h; neutral wells = 0, positive control = 100; activation (reporter increase), % at 12.5 µM; hit rate 0.3% among 340,000; AID 602342;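 active means mean replicate activation score at least 90 and every replicate individually at or above 90; inconclusive means only one of the two criteria met; inactive means neither criterion met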;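 further: higher luciferase means less miR-122 activity so hits act as miR-122 inhibitors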
E-sel inducer – E-selectin induction on HUVECs | HUVEC E-selectin immunofluorescence imaging; normalized: neutral wells 0, TNF-alpha wells 100 | activation, % at 7.58 µM | hit rate 0.37% among 260,000 | AID 686992;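 active means mean E-selectin-positive cell signal at least 10% of the positive control, reached in at least 60% of replicates, without over 20% cell loss; inconclusive means no rule given, readout overlaps actives, possibly toxicity-flagged; inactive means the rest, including those meeting only one limit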
Target sequence (P16581 whole entry, looked up): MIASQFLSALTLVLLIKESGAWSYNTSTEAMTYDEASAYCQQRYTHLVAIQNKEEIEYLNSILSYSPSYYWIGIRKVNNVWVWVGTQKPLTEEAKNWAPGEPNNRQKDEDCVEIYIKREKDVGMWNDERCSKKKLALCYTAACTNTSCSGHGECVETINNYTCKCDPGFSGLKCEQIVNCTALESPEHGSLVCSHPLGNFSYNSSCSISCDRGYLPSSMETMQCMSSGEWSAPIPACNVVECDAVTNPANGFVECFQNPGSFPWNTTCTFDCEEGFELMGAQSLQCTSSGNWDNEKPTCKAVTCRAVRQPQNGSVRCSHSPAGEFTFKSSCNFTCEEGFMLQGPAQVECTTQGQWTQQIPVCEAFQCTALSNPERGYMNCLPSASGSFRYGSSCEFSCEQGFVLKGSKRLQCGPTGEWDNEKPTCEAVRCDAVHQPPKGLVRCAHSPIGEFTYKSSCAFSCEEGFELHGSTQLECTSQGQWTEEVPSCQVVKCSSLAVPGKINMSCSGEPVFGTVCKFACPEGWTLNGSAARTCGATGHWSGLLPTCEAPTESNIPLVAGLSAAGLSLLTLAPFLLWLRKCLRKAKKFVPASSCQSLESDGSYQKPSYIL
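assay system = HUVEC, human umbilical vein endothelial cells | input = 3,000 HUVEC seeded per well | medium = EGM-2 growth medium on 0.1% gelatin-coated wells | dosing = one compound dose added by pin transfer | signal = immunofluorescence imaging | read-out basis = % PE-positive cells | control set = TNF-alpha, DMSO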
ERAP1 inh – blocks human ERAP1 aminopeptidase activity. Q9NZ08. recombinant ERAP1, Leu-AMC fluorescence, 60 min. inhibition, % at 10.7 µM. hit rate 0.15% among 340,000. AID 652197;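 active means mean replicate inhibition of at least 30%, or all replicates individually reaching that 30% level; inactive means mean below 30% and not every replicate reaching it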;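 further: 0% = neutral control wells and 100% = L-leucinethiol positive control wells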
Active calls of the source: *; ? = inconclusive; · = not tested or not shown; ! = repeats disagree; [ ] = remark or other dose. This is a sample that favours compounds with a hit; in the whole collection about 2.6% have one here.

SMILES	CFTR F508del cor	DENV2 CPE rescue	GSIS activator	miR122 inh	E-sel inducer	ERAP1 inh
COc1cccc(C(=O)NC(=S)Nc2ccc3oc(=O)ccc3c2)c1	·	-4	-5	-4	·	1
C[C@H](CO)N1C[C@H](C)[C@@H](CN(C)Cc2ccc(C(=O)Nc3ccccc3N)cc2)Oc2c(NC(=O)Nc3ccccc3)cccc2C1=O	-1	0	4	97*[16.7 µM]	5	2
CN1C(=O)c2cc(NC(=O)NC3CCCC3)ccc2OC[C@H]2O[C@H](CC(=O)NCC3CC3)CC[C@H]21	-2	-4	10	15[16.7 µM]	0	1
C[C@@H]1CN([C@H](C)CO)C(=O)c2cccc(NS(C)(=O)=O)c2O[C@@H]1CN(C)Cc1ccc(Oc2ccccc2)cc1	2	?	11	0[16.7 µM]	41*	2
CN1C(=O)c2cc(NC(=O)c3ccc(F)c(F)c3)ccc2OC[C@@H]2O[C@H](CC(=O)N3CCOCC3)CC[C@H]21	-1	1	-12	-18[16.7 µM]	0	3
O=C(c1cccnc1)N1CCCCN2[C@H](CO)[C@@H](c3ccc(C#Cc4ccccn4)cc3)[C@H]2C1	0	20*	9	0[16.7 µM]	0	-1
Cc1ccc(CC(=O)N(Cc2ccccc2)c2ccccn2)cc1	1	-2	1	118*	-2	9
Cc1noc(C)c1S(=O)(=O)Nc1ccc2c(c1)C(=O)N([C@H](C)CO)C[C@H](C)[C@@H](CN(C)Cc1ccc(C(F)(F)F)cc1)OCCCC[C@H](C)O2	2	9	-19	-9[16.7 µM]	0	1
CCCC/C=C/[C@H](c1ccccc1)[C@H](CO)Cc1cccnc1	0	42*	104*	6	-1	-1
O=C(NC[C@H]1[C@@H](c2ccccc2)[C@@H](CO)N1Cc1ccccn1)C1CC1	0	-4	12	-7[16.7 µM]	0	-2
COc1cccc(CNC(=O)[C@@H]2CCCN2C(=O)[C@H]2CCCCN2C(=O)c2ccc(Cl)cc2)c1	-5	78*	-13	·	0	·
COc1cccc(C2C(=O)c3ccccc3C2=O)c1	0	1	0	1	66*	·
COC(=O)C1=C(C)N(Cc2ccco2)C(=O)/C1=C\c1ccc([N+](=O)[O-])cc1	-1	-3	-32	-10	3	1
C[C@@H]1CCCCO[C@H](CN(C)Cc2ccc(C(F)(F)F)cc2)[C@H](C)CN([C@@H](C)CO)C(=O)c2cc(NC(=O)CCC(F)(F)F)ccc2O1	3	-3	-13	-15[16.7 µM]	?	-1
COc1ccc2c3c(n(C)c2c1)[C@@H](CO)N(C(=O)Nc1ccc(F)cc1)CC31CN(S(=O)(=O)c2cccs2)C1	5	46*	-8	·	0	·
CC(C)CC(=O)Nc1cccc(-c2nc3ncccc3o2)c1	0	0	41*	6	0	1
O=C(c1cnccn1)N1CC[C@@H]2[C@H]1c1cc(-c3ccccc3)ccc1N[C@@H]2CO	7	3	-4	5[16.7 µM]	-1	0
COCC(=O)N(C)C[C@@H]1Oc2ncc(C#CC3(O)CCCC3)cc2C(=O)N([C@@H](C)CO)C[C@H]1C	1	41*	14	14[16.7 µM]	-1	-1
C[C@@H]1CN([C@H](C)CO)C(=O)c2cc(N(C)C)ccc2O[C@H]1CN(C)Cc1ccc(C(=O)Nc2ccccc2N)cc1	2	3	21	112*[16.7 µM]	0	0
O=C(O)COC(=O)Cc1ccccc1Nc1c(Cl)cccc1Cl	16*	7	·	-1	5	-2
COCC(=O)N(C)C[C@H]1Oc2cc(-c3ccc(C#N)cc3)ccc2S(=O)(=O)N([C@H](C)CO)C[C@@H]1C	-2	·	1	-10[16.7 µM]	0	·
C[C@@H]1CN([C@H](C)CO)C(=O)c2cccc(NS(C)(=O)=O)c2O[C@H]1CN(C)C	0	9	11	1[16.7 µM]	-2	2
CCOC(=O)c1[nH]c2ccc(Br)cc2c1NC(=O)CCN1CCOCC1	-32	-3	-1	-1	0	34*
CCC(C)N(C(=O)COC(=O)c1nc2nc(C)cc(C)n2n1)C1CCS(=O)(=O)C1 (stereo unspecified)	2	10	23	·	3	88*
Cc1cccc(Oc2nccc(C(F)(F)F)c2C(=O)Nc2ccc(F)cc2F)c1	-2	32*	-1	·	1	·
SMILES	CFTR F508del cor	DENV2 CPE rescue	GSIS activator	miR122 inh	E-sel inducer	ERAP1 inh
COc1ccc(S(=O)(=O)NCCc2c(C)nn(C)c2Oc2ccccc2)cc1	·	·	·	238*	1	·
Cc1cc(C)cc(NC(=O)C2CCN(c3nccs3)CC2)c1	·	·	-21	128*	·	·
CCc1ccc(NC(=O)C(C)OC(=O)c2ccc(N3CCCC3)c([N+](=O)[O-])c2)cc1 (stereo unspecified)	2	-8	8	·	26*	-1
CN(C)CC(=O)N1[C@H](C(=O)NC2CCCC2)[C@@H](CO)[C@@H]2Cn3c(ccc(-c4ccc(F)cc4)c3=O)[C@@H]21	-2	-1	6	7[16.7 µM]	0	1
Fc1ccc(/C=N/c2c(-c3ccc(F)cc3)nc3n2CCS3)cc1	·	·	62*	2	·	·
C[C@H](CO)N1C[C@H](C)[C@@H](CN(C)Cc2ccccc2)Oc2ccc(NS(=O)(=O)c3cn(C)cn3)cc2C1=O	-1	-9	7	-1[16.7 µM]	1	1
Cc1ccccc1-c1cnc2c(c1)C(=O)N([C@@H](C)CO)C[C@@H](C)[C@H](CN(C)C(=O)c1cccnc1)O2	1	10	28	-4[16.7 µM]	0	1
O=C(CN1CCOCC1)N/N=C/c1ccc(-c2ccc(C(=O)O)cc2)o1	0	0	-1	·	·	93*
CC(C)NC(=O)N[C@@H]1CC[C@H](CCNC(=O)C2CCCC2)O[C@@H]1CO	-1	·	-1	·	0	·
O=C(NCc1ccccc1)[C@@H]1[C@@H](CO)[C@@H]2Cn3c(cccc3=O)[C@@H]2N1Cc1ccccc1F	·	23*	14	·	-1	1
COc1ccc(CCNC(=O)CN2C(=O)NC3(CCCCC3)C2=O)cc1	3	1	·	-3	0	-1
O=C(O)c1ccc(N=NN2CCCCCC2)cc1	0	112*	·	·	0	-4
C[C@H](CO)N1C[C@H](C)[C@@H](CN(C)Cc2ccc(Cl)c(Cl)c2)Oc2ccc(NC(=O)Nc3ccccc3)cc2CC1=O	0	10	-6	4[16.7 µM]	0	7
COc1ccc(NC(=O)Nc2ccc3c(c2)C(=O)N([C@H](C)CO)C[C@H](C)[C@@H](CN(C)S(=O)(=O)c2cn(C)cn2)OCCCC[C@@H](C)O3)cc1	0	-2	9	0[16.7 µM]	0	·
COc1ccc2c3c(n(C)c2c1)[C@H](CO)N(S(C)(=O)=O)CC31CCN(C(=O)Nc2cccc(F)c2)CC1	0	?	-21	·	0	·
Cc1cc(=O)oc2c(CN3CCN(C)CC3)c(O)c(Cl)cc12	·	·	-2	·	·	86*
CCS(=O)(=O)N1CC2(C1)[C@@H](c1ccccc1)[C@@H](CO)N2CCC(F)(F)F	-3	0	16	·	0	0
O=C(Nc1ccccc1F)N1CC(=O)N2[C@H](CO)[C@H](c3ccc(-c4ccccc4)cc3)[C@@H]2C1	2	-1	-13	·	0	-1
